# In ChEMBL document CHEMBL4138101, “Rhodium-catalyzed C-H bond activation for the synthesis of quinonoid compounds: Significant Anti-Trypanosoma cruzi activities and electrochemical studies of functionalized quinones” (Eur J Med Chem, 2017):
# Assays:
# Trypanosoma cruzi [1] = assay: Antitrypanosomal activity against bloodstream forms of Trypanosoma cruzi Y isolated from parasite infected Albino Swiss mouse assessed as induction of parasite lysis incubated for 24 hrs by Neubauer chamber based cell counting method; format: functional, organism-based
# Outline: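 Bloodstream trypomastigotes were taken from infected mice at peak parasitemia by differential centrifugation and resuspended at 10x10^6 cells/mL in DMES medium. They were mixed 1:1 with compound at twice the final concentration, with DMSO final ≤0.1%, and incubated at 37°C for 24 h. Benznidazole was the control. Counts were made in a Neubauer chamber, giving IC50/24 h as the concentration causing 50% parasite lysis.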
# [2] = Cytotoxicity against Swiss albino mouse peritoneal macrophages after 24 hrs by PrestoBlue dye based assay; format: cell-based, Peritoneal macrophage; conditions: read-out: LC50
# [3] = Selectivity index, ratio of LC50 for cytotoxicity against Swiss albino mouse peritoneal macrophages to IC50 for Antitrypanosomal activity against bloodstream forms of Trypanosoma cruzi Y isolated from parasite infected Albino Swiss mouse; format: toxicity; conditions: read-out: Ratio LC50/IC50
# Trypanosoma cruzi [4] = assay: Potency index, ratio of juglone IC50 to compound IC50 for antitrypanosomal activity against bloodstream forms of Trypanosoma cruzi Y isolated from parasite infected Albino Swiss mouse; format: functional
Compound,IC50 (Trypanosoma cruzi [1]),CC50 at 24 h [2],selectivity ratio [3],Ratio (Trypanosoma cruzi [4])
COc1cccc2c1C(=O)C=CC2=O,1.02 µM,,,
CC(=O)Oc1cccc2c1C(=O)C=CC2=O,0.16 µM,,,
CC(C)(C)C1=CC(=O)C(Br)=CC1=O,14.1 µM,42.3 µM,3,
COC1=C(I)C(=O)C(I)=C(OC)C1=O,1.94 µM,27.7 µM,,
O=C1C=CC(=O)C([Se]c2ccccc2)=C1,16 µM,13.8 µM,0.86,
Nc1c(I)ccc2c1C(=O)C=CC2=O,0.56 µM,13.1 µM,23.4,
COc1ccc2c(c1I)C(=O)C=CC2=O,1.17 µM,14.2 µM,12.1,
O=C1C=C(I)C(=O)c2ccccc21,1.79 µM,14.7 µM,8.2,
CC1=CC(=O)c2c(ccc(I)c2O)C1=O,0.99 µM,15.7 µM,15.8,
O=C1C=CC(=O)c2c(O)c(I)cc(I)c21,24.8 µM,> 100 µM,> 5.1,
O=C1C=CC(=O)c2c(C#Cc3ccccc3)cccc21,2.2 µM,12.5 µM,5.7,
O=C1C=C(Br)C(=O)C(Cl)=C1Cl,15.4 µM,> 100 µM,> 6.5,
Cc1cc(I)c2c(c1)C(=O)C=CC2=O,0.49 µM,12.1 µM,24.7,
O=C1C=CC(=O)c2c(I)ccc(I)c21,0.22 µM,12.9 µM,,
CCOC(=O)/C=C/c1cccc2c1C(=O)C=CC2=O,6.03 µM,12.7 µM,2.1,
O=C1C(Cl)=C(Cl)C(=O)c2c(I)cccc21,7.26 µM,27.8 µM,3.8,
CC(C)(C)C1=CC(=O)C(I)=CC1=O,12.8 µM,35.9 µM,2.8,
CC(=O)Oc1cccc2c1C(=O)C(Br)=CC2=O,0.85 µM,,,
COC1=C(I)C(=O)C=CC1=O,23.9 µM,32.6 µM,1.4,
COc1cc2c(c(I)c1OC)C(=O)C=CC2=O,1.62 µM,12.2 µM,7.5,

Compound,IC50 (Trypanosoma cruzi [1]),CC50 at 24 h [2],selectivity ratio [3],Ratio (Trypanosoma cruzi [4])
COC(=O)c1ccc(I)c2c1C(=O)C=CC2=O,1.61 µM,13.9 µM,8.7,
COc1c(I)ccc2c1C(=O)C=C(C)C2=O,4.06 µM,24.7 µM,6.1,
O=C1C(Br)=CC(=O)c2c(I)cccc21,1.38 µM,12.2 µM,8.8,4.7
COc1c(I)ccc2c1C(=O)C=CC2=O,1.35 µM,13.3 µM,9.8,
O=C1C=CC(=O)c2c1ccc(I)c2O,42 µM,> 100 µM,> 4.6,
CC1=C(C)C(=O)C(I)=CC1=O,10.1 µM,15.4 µM,1.5,
O=C1C=CC(=O)C(Br)=C1,21.5 µM,34.4 µM,1.6,
O=C1C=C(I)C(=O)C(Cl)=C1Cl,27 µM,> 100 µM,> 4.7,
O=C1C=C([Se]c2ccccc2)C(=O)c2ccccc21,1.13 µM,12.7 µM,11.2,
O=C1C=CC(=O)c2c(/C=C/c3ccccc3)cccc21,0.19 µM,11.9 µM,62.5,
O=C1C=CC(=O)c2c(I)cccc21,0.59 µM,11.5 µM,19.5,
O=C1C=C([Se]c2ccccc2)C(=O)C=C1[Se]c1ccccc1,83.4 µM,> 100 µM,> 1.2,
O=C1C(Br)=C(Br)C(=O)c2c(I)cccc21,2.25 µM,11.8 µM,5.3,
O=C1C=CC(=O)C(I)=C1,60.6 µM,86 µM,,
O=C1C=CC(=O)c2c1cccc2-c1ccccc1,1.24 µM,12.7 µM,10.2,5.2
COc1ccc(I)c2c1C(=O)C=CC2=O,3.54 µM,13.6 µM,3.8,
"O=C1C=C(Br)C(=O)c2ccccc21 [2-Bromo-1,4-naphthoquinone]",1.37 µM,,,
O=C(Cn1ccnc1[N+](=O)[O-])NCc1ccccc1 [BENZNIDAZOLE],9.68 µM,> 4000 µM,> 413,
O=C1C=CC(=O)c2c(O)cccc21 [JUGLONE],6.51 µM,,,
CC1=CC(=O)c2c(O)cccc2C1=O [PLUMBAGIN],1.38 µM,,,
